Test results published in ChEMBL document CHEMBL2093137, “WHO-TDR NTD Screening”.
In brackets after ≈: the same amount, converted by molar mass.

Tests used:
[1] = WHO-TDR: Cytotoxicity; assay type: toxicity, cell-based; conditions: human, MRC5 cells
[2] = tested on: Plasmodium falciparum K1; assay: WHO-TDR: Malaria; assay type: functional, organism-based, Homo sapiens; conditions: Erythrocyte
How it was run: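 Values are IC50 figures for antiplasmodial potency. They come from a whole-organism screen of 10,000 diverse Life Chemicals compounds against Plasmodium falciparum K1 growing inside human red blood cells, run by previously published standard procedures.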

[3] = tested on: Trypanosoma cruzi; assay: WHO-TDR: Chagas disease; assay type: functional, organism-based, Homo sapiens; conditions: MRC5
How it was run: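 A diverse library of 10,000 compounds from Life Chemicals, filtered for drug-likeness and reactive groups, was screened against intracellular amastigotes of Trypanosoma cruzi Tulahuen CL2 beta-galactosidase strain. The parasites were grown in MRC-5SV2 human lung fibroblast host cells, and a reference drug served as positive control under previously published standard procedures. Antiparasitic potency is given as IC50.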

[4] = tested on: Trypanosoma brucei brucei; assay: WHO-TDR: Human African Trypanosomiasis (HAT); assay type: functional, organism-based; conditions: Squib-427
How it was run: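 Values are IC50 figures for antiparasitic potency. They come from a whole-organism screen of 10,000 diverse Life Chemicals compounds against bloodstream-form Trypanosoma brucei (Squib 427 strain).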

[5] = tested on: Leishmania infantum; assay: WHO-TDR: Leishmaniasis; assay type: functional, organism-based, Mus musculus; conditions: Macrophage
How it was run: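 Values are IC50 figures for antiparasitic potency. They come from a whole-organism screen of a 10,000-compound diverse Life Chemicals library against Leishmania infantum MHOM/MA(BE)/67 amastigotes inside murine peritoneal macrophage host cells.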

[6] = tested on: Schistosoma mansoni; assay: WHO-TDR: Schistosomiasis; assay type: functional; design: concentration or dose not given beside the values
How it was run: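 Values are reported as percent inhibition and IC50. They come from a whole-organism screen of a 10,000-compound diverse Life Chemicals library against larval and/or adult worms of Schistosoma mansoni, Puerto Rican strain. The library had been filtered for drug-likeness and reactive groups.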

[7] = tested on: Onchocerca ochengi; assay: WHO-TDR: Onchocerciasis; assay type: functional; design: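 at 12.5 µM on microfilariae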
How it was run: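 Values are reported as percent inhibition and as IC50. They come from a whole-organism screen of a 10,000-compound diverse Life Chemicals library against microfilariae of Onchocerca ochengi or Onchocerca lienalis. The screen followed previously published standard procedures, with reference drugs as positive controls.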

[8] = tested on: Brugia malayi; assay: WHO-TDR: Lymphatic Filariasis; assay type: functional; design: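 tested at 10 µM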
How it was run: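 Values are percent inhibition and IC50 from a whole-organism screen against Brugia malayi microfilariae. The compounds, 10,000 in all, came from a diverse Life Chemicals library filtered for drug-likeness and reactive groups.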

Row | SMILES | IC50 [1] [µg/mL] | IC50 [2] [µg/mL] | IC50 [3] [µg/mL] | IC50 [4] [µg/mL] | IC50 [5] [µg/mL] | % Inhibition [6] [%] | % Inhibition [7] [%] | % Inhibition [8] [%]
1 | CCSc1nnc2ccc(-c3ccc(CC)cc3)nn12 | > 8.53 | > 8.53 | > 8.53 | > 8.53 | > 8.53 | 0 | 100 | 
2 | Cc1ccc(SCCC(=O)Nc2cc(Cl)cc(Cl)c2)cc1 | > 10.2 | > 10.2 | > 10.2 | > 10.2 | > 10.2 | 0 | 100 | 
3 | O=C(CCS(=O)(=O)c1ccc(Cl)cc1)Nc1cccc(-c2nc3ccccc3o2)c1 | > 13.2 | > 13.2 | > 13.2 | > 13.2 | 4.28 (≈ 9.71 µM) | 0 | 100 | 
4 | O=C(Nc1cccc(-c2ccc3nnc(-c4cccs4)n3n2)c1)c1c(F)cccc1F | > 13 | 5.18 (≈ 11.9 µM) | > 13 | 0.481 (≈ 1.11 µM) | > 13 | 0 | 50 | 
5 | O=C(Nc1nnc(-c2ccco2)o1)c1cc(-c2ccccc2)nc2ccccc12 | 2.04 (≈ 5.33 µM) | 9.02 (≈ 23.6 µM) | 0.305 (≈ 0.798 µM) | 3.23 (≈ 8.45 µM) | 3.71 (≈ 9.71 µM) | 0 |  | 0
6 | O=C(COc1ccccc1)NCC(c1ccco1)N1CCN(c2ccc(F)cc2)CC1 (stereo not drawn) | > 12.7 | > 12.7 | 4.08 (≈ 9.63 µM) | 4.02 (≈ 9.49 µM) | > 12.7 | 0 | 100 | 
7 | CCOc1ccc2nc(NC(=O)CS(=O)(=O)c3ccc(Cl)cc3)sc2c1 | > 12.3 | > 12.3 | > 12.3 | > 12.3 | > 12.3 | 0 | 100 | 
8 | O=C(Nc1nnc(-c2cccnc2)o1)c1cccc(Br)c1 | 8.09 (≈ 23.4 µM) | > 10.4 | 0.705 (≈ 2.04 µM) | > 11 | 3.35 (≈ 9.71 µM) | 0 |  | 25
9 | COc1cccc2sc(Nc3nc(-c4ccncc4)cs3)nc12 | 4.5 (≈ 13.2 µM) | > 10.2 | 0.132 (≈ 0.388 µM) | > 10.2 | > 10.2 | 0 |  | 25
10 | COc1cccc(C(=O)Nc2ccc(C)cc2C(=O)c2ccccc2)c1OC | > 11.3 | > 11.3 | 3.69 (≈ 9.83 µM) | 7.21 (≈ 19.2 µM) | 4.75 (≈ 12.6 µM) | 0 | 100 | 
11 | Cc1ccc(SCCC(=O)Nc2nc(-c3ccccn3)cs2)cc1 | 8.21 (≈ 23.1 µM) | > 10.7 | 0.368 (≈ 1.03 µM) | > 10.7 | > 10.7 | 25 | 75 | 
12 | O=S(=O)(Nc1ccc(-c2ccc3nnc(-c4ccccn4)n3n2)cc1)c1ccccc1F | > 13.4 | 5.88 (≈ 13.2 µM) | > 13.4 | > 13.4 | > 13.4 | 0 | 100 | 
13 | Cc1nc2c(ccc3nc(Nc4nc5ccc(C(C)C)cc5s4)sc32)s1 | 3.59 (≈ 9.04 µM) | 3.97 (≈ 10 µM) | 4.11 (≈ 10.4 µM) | 0.385 (≈ 0.971 µM) | 0.385 (≈ 0.971 µM) | 0 |  | 25
14 | NS(=O)(=O)c1ccc2nc(NC(=O)CCSc3ccc(Cl)cc3)sc2c1 | > 12.8 | > 12.8 | > 12.8 | 4.31 (≈ 10.1 µM) | > 12.8 | 0 | 100 | 
15 | O=C(CS(=O)(=O)c1ccc(Cl)cc1)Nc1nc(-c2ccc(F)cc2)cs1 | > 12.3 | > 12.3 | > 12.3 | > 12.3 | > 12.3 | 0 | 100 | 
16 | CCOc1ccc2nc(N(Cc3cccnc3)C(=O)c3ccc(Cl)s3)sc2c1 | > 12.9 | 4.14 (≈ 9.62 µM) | 0.397 (≈ 0.922 µM) | > 12.9 | > 12.9 | 0 | 0 | 
17 | Cc1nnc2ccc(-c3ccc(NS(=O)(=O)c4ccc5c(c4)CCCC5)cc3)nn12 | > 12.6 | > 12.6 | 4.92 (≈ 11.7 µM) | 4.63 (≈ 11 µM) | 4.07 (≈ 9.71 µM) | 0 | 100 | 
18 | O=C(Nc1cccc(-c2ccc3nnc(-c4cccnc4)n3n2)c1)c1ccco1 | > 11.5 | 1.82 (≈ 4.75 µM) | > 11.5 | > 11.5 | > 11.5 | 0 | 100 | 
19 | O=C(NCC(c1ccco1)N1CCN(c2ccc(F)cc2)CC1)OCc1ccccc1 (stereo not drawn) | > 12.7 | > 12.7 | 3.86 (≈ 9.13 µM) | 4.11 (≈ 9.71 µM) | > 12.7 | 0 | 100 | 
20 | Cc1ccc(SCC(=O)Nc2ccccc2-c2nc3ccccc3[nH]2)cc1 | > 11.2 | > 11.2 | > 11.2 | > 11.2 | > 11.2 | 0 | 100 | 
21 | CC(=O)c1ccc(C(=O)N(Cc2cccnc2)c2nc3c(F)cc(F)cc3s2)cc1 | > 12.7 | 6.29 (≈ 14.8 µM) | 1.31 (≈ 3.09 µM) | 5.26 (≈ 12.4 µM) | > 12.7 | 0 | 100 | 
22 | COc1ccc(-c2nc(NC(=O)CSc3ccc(Cl)cc3)sc2C)cc1 | > 12.1 | 0.41 (≈ 1.01 µM) | 1.52 (≈ 3.76 µM) | 3.93 (≈ 9.71 µM) | > 12.1 | 0 | 100 | 
23 | C=CCN(CC=C)S(=O)(=O)c1ccc(C(=O)Nc2nnc(-c3ccc(C)cc3C)o2)cc1 | 4.48 (≈ 9.9 µM) | > 13.6 | 0.583 (≈ 1.29 µM) | 0.988 (≈ 2.18 µM) | 5.72 (≈ 12.7 µM) | 0 | 0 | 
24 | O=C(Cc1cccs1)Nc1cccc(-c2ccc3nnc(-c4cccnc4)n3n2)c1 | 4.45 (≈ 10.8 µM) | 2.67 (≈ 6.46 µM) | > 12.4 | 3.81 (≈ 9.24 µM) | > 12.4 | 0 | 100 | 
25 | COc1ccc(C)c2sc(N(Cc3cccnc3)C(=O)Cc3ccccc3)nc12 | > 12.1 | 3.83 (≈ 9.49 µM) | 0.992 (≈ 2.46 µM) | 3.87 (≈ 9.6 µM) | > 12.1 | 0 | 0 | 
26 | CNC(=O)c1ccsc1NC(=O)CSc1ccc(Cl)cc1 | > 10.2 | > 10.2 | 4.93 (≈ 14.5 µM) | 5.06 (≈ 14.8 µM) | > 10.2 | 0 | 100 | 
27 | Cc1ccc(S(=O)(=O)CC(=O)Nc2cccc(Cl)c2)cc1 | > 9.71 | > 9.71 | > 9.71 | > 9.71 | > 9.71 | 0 | 100 | 
28 | O=C(Nc1cccc(-c2ccc3nnc(-c4ccncc4)n3n2)c1)c1ccc2ccccc2n1 | > 13.3 | 0.482 (≈ 1.09 µM) | 7.48 (≈ 16.9 µM) | > 13.3 | > 13.3 | 0 | 0 | 
29 | CCOC(=O)c1ccc(NC(=O)CCSc2ccc(C)cc2)cc1 | > 10.3 | > 10.3 | > 10.3 | > 10.3 | > 10.3 | 0 | 100 | 
